≈ marks a conversion by molar mass, not a printed value. Calls of active or inactive are those of the source. The calls are words filed in the database; no cut-off is given here. Residues, ends and D or L forms follow the SMILES beside them.
Legend:
Enterococcus faecalis [1] = experiment: Induction of aggregation of Enterococcus faecalis JH2SS harboring pMG2201 at 100 ng/ml; assay type: functional, organism-based
In short: (§1)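 Donor E. faecalis JH2SS carrying the plasmid, exposed 2 h to synthetic pheromone (cAD1, cPD1, cCF10, cOB1 or cAM373 at 100 ng/ml) or to FA2-2 culture filtrate. Aggregation (clumping) of cells scored visually afterwards. A short 10-min mating with FA2-2 followed induction.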

Enterococcus faecalis [2] = experiment: Induction of aggregation of Enterococcus faecalis JH2SS harboring pMG2200 at 100 ng/ml; assay type: functional, organism-based; in short: as §1
Enterococcus faecalis [3] = experiment: Induction of transfer of plasmid pAM714 in Enterococcus faecalis JH2SS at 100 ng/ml; assay type: functional, organism-based
In short: (§2)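 Donor E. faecalis JH2SS carrying pMG2200 and pAM714 was exposed for 2 h to a synthetic pheromone (cCF10 or cAD1, 100 ng/ml) to induce aggregation-mating. A short 10-min mating with recipient FA2-2 followed. Transfer frequency was scored as transconjugants per donor cell at the end of mating.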

Enterococcus faecalis [4] = experiment: Induction of transfer of plasmid pMG2200 in Enterococcus faecalis JH2SS at 100 ng/ml; assay type: functional, organism-based; in short: as §2
Enterococcus faecalis [5] = experiment: Antimicrobial activity against Enterococcus faecalis NKH6 harboring pMG2200-like and pMG2201-like plasmids after 24 hrs by agar dilution method; assay type: functional; settings: NKH6, 24 h
In short: (§3)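 Agar dilution MICs on clinical E. faecalis isolates. Overnight Mueller-Hinton broth culture diluted 100-fold; ~5 × 10^5 cells inoculated onto Mueller-Hinton medium holding a concentration series of each drug. Incubated at 37°C and read at 24 h. Testing and interpretation follow CLSI (NCCLS) standards, with E. faecium ATCC 9790 as control strain.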

Enterococcus faecalis [6] = experiment: Antimicrobial activity against Enterococcus faecalis NKH12 harboring pMG2200-like and pMG2201-like plasmids after 24 hrs by agar dilution method; assay type: functional; settings: NKH12, 24 h; in short: as §3
Enterococcus faecalis [7] = experiment: Antimicrobial activity against Enterococcus faecalis NKH10 harboring pMG2200-like and pMG2201-like plasmids after 24 hrs by agar dilution method; assay type: functional; settings: NKH10, 24 h; in short: as §3
Enterococcus faecalis [8] = experiment: Antimicrobial activity against Enterococcus faecalis NKH4 harboring pMG2200-like and pMG2201-like plasmids after 24 hrs by agar dilution method; assay type: functional; settings: NKH4, 24 h; in short: as §3
Enterococcus faecalis [9] = experiment: Antimicrobial activity against Enterococcus faecalis NKH2 harboring pMG2200-like and pMG2201-like plasmids after 24 hrs by agar dilution method; assay type: functional; settings: NKH2, 24 h; in short: as §3
Enterococcus faecalis [10] = experiment: Antimicrobial activity against Enterococcus faecalis NKH3 harboring pMG2200-like and pMG2201-like plasmids after 24 hrs by agar dilution method; assay type: functional; settings: NKH3, 24 h; in short: as §3
Enterococcus faecalis [11] = experiment: Antimicrobial activity against Enterococcus faecalis NKH11 harboring pMG2200-like plasmid after 24 hrs by agar dilution method; assay type: functional; settings: NKH11, 24 h; in short: as §3
Enterococcus faecalis [12] = experiment: Antimicrobial activity against Enterococcus faecalis NKH1 harboring pMG2200-like plasmid after 24 hrs by agar dilution method; assay type: functional; settings: NKH1, 24 h; in short: as §3
Enterococcus faecalis [13] = experiment: Antimicrobial activity against Enterococcus faecalis NKH15 harboring pMG2200-like and pMG2201-like plasmids after 24 hrs by agar dilution method; assay type: functional; settings: NKH15, 24 h; in short: as §3
Enterococcus faecalis [14] = experiment: Antimicrobial activity against Enterococcus faecalis NKH5 harboring pMG2200-like plasmid after 24 hrs by agar dilution method; assay type: functional; settings: NKH5, 24 h; in short: as §3
Enterococcus faecalis [15] = experiment: Antimicrobial activity against Enterococcus faecalis NKH18 harboring pMG2200-like and pMG2201-like plasmids after 24 hrs by agar dilution method; assay type: functional; settings: NKH18, 24 h; in short: as §3
Enterococcus faecalis [16] = experiment: Antimicrobial activity against Enterococcus faecalis NKH17 harboring pMG2200-like plasmid after 24 hrs by agar dilution method; assay type: functional; settings: NKH17, 24 h; in short: as §3
Enterococcus faecalis [17] = experiment: Antimicrobial activity against Enterococcus faecalis NKH13 harboring pMG2200-like and pMG2201-like plasmids after 24 hrs by agar dilution method; assay type: functional; settings: NKH13, 24 h; in short: as §3
Enterococcus faecalis [18] = experiment: Antimicrobial activity against Enterococcus faecalis NKH8 harboring pMG2200-like and pMG2201-like plasmids after 24 hrs by agar dilution method; assay type: functional; settings: NKH8, 24 h; in short: as §3
Enterococcus faecalis [19] = experiment: Antimicrobial activity against Enterococcus faecalis NKH9 harboring pMG2200-like and pMG2201-like plasmids after 24 hrs by agar dilution method; assay type: functional; settings: NKH9, 24 h; in short: as §3
Enterococcus faecalis [20] = experiment: Antimicrobial activity against Enterococcus faecalis NKH14 harboring pMG2200-like and pMG2201-like plasmids after 24 hrs by agar dilution method; assay type: functional; settings: NKH14, 24 h; in short: as §3
Enterococcus faecalis [21] = experiment: Antimicrobial activity against Enterococcus faecalis NKH16 harboring pMG2200-like plasmid after 24 hrs by agar dilution method; assay type: functional; settings: NKH16, 24 h; in short: as §3
Enterococcus faecalis [22] = experiment: Antimicrobial activity against Enterococcus faecalis NKH7 harboring pMG2200-like plasmid after 24 hrs by agar dilution method; assay type: functional; settings: NKH7, 24 h; in short: as §3

CC[C@H](C)[C@H](NC(=O)[C@H](C)N)C(=O)N[C@@H](Cc1ccccc1)C(=O)N[C@H](C(=O)N[C@@H](CC(C)C)C(=O)N[C@@H](C)C(=O)N[C@@H](CO)C(=O)O)[C@@H](C)CC (H-AIFILAS-OH)
Activity (Enterococcus faecalis [1]): inactive | Activity (Enterococcus faecalis [2]): inactive

CSCC[C@H](NC(=O)[C@@H](NC(=O)[C@H](CC(C)C)NC(=O)[C@@H](N)Cc1ccccc1)C(C)C)C(=O)N[C@@H](Cc1ccccc1)C(=O)N[C@@H](CC(C)C)C(=O)N[C@@H](CO)C(=O)NCC(=O)O (H-FLVMFLSG-OH)
Activity (Enterococcus faecalis [1]): inactive | Activity (Enterococcus faecalis [2]): inactive

CC(C)C[C@H](NC(=O)[C@H](CO)NC(=O)[C@H](Cc1ccccc1)NC(=O)[C@@H](N)CC(C)C)C(=O)N[C@H](C(=O)N[C@@H](CC(C)C)C(=O)N[C@@H](C)C(=O)NCC(=O)O)C(C)C (H-LFSLVLAG-OH)
Activity (Enterococcus faecalis [3]): Active | Activity (Enterococcus faecalis [4]): inactive | Activity (Enterococcus faecalis [1]): Active | Activity (Enterococcus faecalis [2]): inactive

CC(C)C[C@H](NC(=O)[C@@H](NC(=O)[C@@H](NC(=O)[C@@H](N)CC(C)C)C(C)C)[C@@H](C)O)C(=O)N[C@H](C(=O)N[C@@H](Cc1ccccc1)C(=O)N[C@H](C(=O)O)C(C)C)C(C)C (H-LVTLVFV-OH)
Activity (Enterococcus faecalis [3]): inactive | Activity (Enterococcus faecalis [4]): Active | Activity (Enterococcus faecalis [1]): inactive | Activity (Enterococcus faecalis [2]): Active

CC(C)C[C@H](NC(=O)[C@@H](NC(=O)[C@H](C)NC(=O)[C@@H](N)C(C)C)C(C)C)C(=O)N[C@H](C(=O)N[C@@H](CC(C)C)C(=O)NCC(=O)N[C@@H](C)C(=O)O)C(C)C (H-VAVLVLGA-OH)
Activity (Enterococcus faecalis [1]): inactive | Activity (Enterococcus faecalis [2]): inactive

CC1(C)S[C@@H]2[C@H](NC(=O)[C@H](N)c3ccccc3)C(=O)N2[C@H]1C(=O)O [AMPICILLIN]
MIC (Enterococcus faecalis [5]): 4 µg/mL (≈ 11.4 µM) | MIC (Enterococcus faecalis [6]): 4 µg/mL (≈ 11.4 µM) | MIC (Enterococcus faecalis [7]): 4 µg/mL (≈ 11.4 µM) | MIC (Enterococcus faecalis [8]): 4 µg/mL (≈ 11.4 µM) | MIC (Enterococcus faecalis [9]): 4 µg/mL (≈ 11.4 µM) | MIC (Enterococcus faecalis [10]): 4 µg/mL (≈ 11.4 µM) | MIC (Enterococcus faecalis [11]): 4 µg/mL (≈ 11.4 µM) | MIC (Enterococcus faecalis [12]): 4 µg/mL (≈ 11.4 µM) | MIC (Enterococcus faecalis [13]): 4 µg/mL (≈ 11.4 µM) | MIC (Enterococcus faecalis [14]): 4 µg/mL (≈ 11.4 µM)

O=C(N[C@H](CO)[C@H](O)c1ccc([N+](=O)[O-])cc1)C(Cl)Cl [CHLORAMPHENICOL]
MIC (Enterococcus faecalis [15]): 8 µg/mL (≈ 24.8 µM) | MIC (Enterococcus faecalis [16]): 4 µg/mL (≈ 12.4 µM) | MIC (Enterococcus faecalis [17]): 8 µg/mL (≈ 24.8 µM) | MIC (Enterococcus faecalis [5]): 8 µg/mL (≈ 24.8 µM) | MIC (Enterococcus faecalis [6]): 8 µg/mL (≈ 24.8 µM) | MIC (Enterococcus faecalis [7]): 8 µg/mL (≈ 24.8 µM) | MIC (Enterococcus faecalis [8]): 8 µg/mL (≈ 24.8 µM) | MIC (Enterococcus faecalis [18]): 8 µg/mL (≈ 24.8 µM) | MIC (Enterococcus faecalis [9]): 8 µg/mL (≈ 24.8 µM) | MIC (Enterococcus faecalis [10]): 8 µg/mL (≈ 24.8 µM) | MIC (Enterococcus faecalis [11]): 8 µg/mL (≈ 24.8 µM) | MIC (Enterococcus faecalis [12]): 8 µg/mL (≈ 24.8 µM) | MIC (Enterococcus faecalis [13]): 8 µg/mL (≈ 24.8 µM) | MIC (Enterococcus faecalis [19]): 8 µg/mL (≈ 24.8 µM) | MIC (Enterococcus faecalis [20]): 8 µg/mL (≈ 24.8 µM) | MIC (Enterococcus faecalis [21]): 4 µg/mL (≈ 12.4 µM) | MIC (Enterococcus faecalis [22]): 4 µg/mL (≈ 12.4 µM) | MIC (Enterococcus faecalis [14]): 4 µg/mL (≈ 12.4 µM)

Reference: ChEMBL document CHEMBL1629622, “Isolation of VanB-type Enterococcus faecalis strains from nosocomial infections: first report of the isolation and identification of the pheromone-responsive plasmids pMG2200, Encoding VanB-type vancomycin resistance and a Bac41-type bacteriocin, and pMG2201, encoding erythromycin resistance and …” (2009)
